According to ChEMBL document CHEMBL3769399, “Synthesis and cytotoxic activities of some pyrazoline derivatives bearing phenyl pyridazine core as new apoptosis inducers” (Eur J Med Chem, 2016):

Tests used:
[1] = tested on: HepG2; assay: Antiproliferative activity against human HepG2 cells assessed as cell viability after 24 hrs by MTT assay; type: functional, cell-based; conditions: HepG2, 24 h
Method in brief: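 HepG2 grown as monolayer in DMEM plus 10% fetal calf serum and penicillin/streptomycin at 37 °C, 5% CO2. Plated overnight at 10^3 cells/well and exposed 24 h to five levels (0–100) diluted in complete medium from a 1% DMSO stock. WST-1 absorbance at 450 nm gave blank-corrected % viability versus untreated control, from which IC50 was derived.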

[2] = Antiproliferative activity against human Caco2 cells assessed as cell viability after 24 hrs by MTT assay; type: functional, cell-based; conditions: Caco-2, 24 h
Method in brief: (§1)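 CaCo-2 kept in RPMI with 10% fetal calf serum and antibiotics at 37 °C, 5% CO2. Cells were seeded at 10^3 per well overnight, then treated 24 h at 0, 5, 10, 50 and 100, diluted from a stock containing 1% DMSO. Viability came from WST-1 read at 450 nm, blank-subtracted and normalised to untreated cells.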

[3] = tested on: A549; assay: Antiproliferative activity against human A549 cells assessed as cell viability after 24 hrs by MTT assay; type: functional, cell-based; conditions: A549, 24 h
Method in brief: (§2)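 Monolayers in DMEM (A549) or RPMI (MCF-7) with 10% fetal calf serum, penicillin and streptomycin at 37 °C and 5% CO2. Seeded overnight at 10^3 cells/well, then dosed at 0–100 from a serum-free stock in 1% DMSO diluted in complete medium. After 24 h, viability was read by WST-1 premix at 450 nm and blank-corrected against untreated cells. IC50 given as mean with standard error.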

[4] = tested on: MCF7; assay: Antiproliferative activity against human MCF7 cells assessed as cell viability after 24 hrs by MTT assay; type: functional, cell-based; conditions: MCF7, 24 h; method in brief: as §2
[5] = tested on: MCF7; assay: Induction of necrosis in human MCF7 cells at 10 uM by annexin V-FITC/ethidium homodimer III staining-based flow cytometry relative to control; type: functional
Method in brief: (§3)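 Treated cells at 2–3×10^5/mL were resuspended in 1X binding buffer and stained with FITC-Annexin V (apoptosis) plus Ethidium Homodimer III (necrosis) for 15 min at room temperature in the dark. Buffer was added and FACS was read within 1 h. Percent induction is the compound's apoptotic or necrotic fraction minus that of untreated negative control.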

[6] = tested on: MCF7; assay: Induction of apoptosis in human MCF7 cells at 10 uM by annexin V-FITC/ethidium homodimer III staining-based flow cytometry relative to control; type: functional; method in brief: as §3
[7] = Cytotoxicity against HEK293 cells assessed as cell viability at 300 uM after 24 hrs by MTT assay; type: cell-based; conditions: human, read-out: Activity
Method in brief: (§4)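 Human embryonic kidney 293 cells, as normal-cell counterpart, treated at four levels (10, 100, 200, 300). Percentage of viable cells reported with SE at each level, and IC50 estimated.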

[8] = Cytotoxicity against HEK293 cells assessed as cell viability at 200 uM after 24 hrs by MTT assay; type: cell-based; conditions: human, read-out: Activity; method in brief: as §4
[9] = tested on: HEK293; assay: Cytotoxicity against HEK293 cells assessed as cell viability after 24 hrs by MTT assay; type: cell-based; conditions: Homo sapiens, HEK293, 24 h; method in brief: as §4
[10] = Cytotoxicity against HEK293 cells assessed as cell viability at 10 uM after 24 hrs by MTT assay; type: cell-based; conditions: human, read-out: Activity; method in brief: as §4
[11] = Cytotoxicity against HEK293 cells assessed as cell viability at 100 uM after 24 hrs by MTT assay; type: cell-based; conditions: human, read-out: Activity; method in brief: as §4
[12] = tested on: HepG2; assay: Induction of apoptosis in human HepG2 cells at 10 uM by annexin V-FITC/ethidium homodimer III staining-based flow cytometry relative to control; type: functional; method in brief: as §3
[13] = tested on: HepG2; assay: Induction of necrosis in human HepG2 cells at 10 uM by annexin V-FITC/ethidium homodimer III staining-based flow cytometry relative to control; type: functional; method in brief: as §3
[14] = Antiproliferative activity against human Caco2 cells assessed as cell viability at 10 uM after 24 hrs by MTT assay; type: functional; conditions: Caco-2, 24 h, read-out: Activity; method in brief: as §1
[15] = tested on: A549; assay: Induction of apoptosis in human A549 cells at 10 uM by annexin V-FITC/ethidium homodimer III staining-based flow cytometry relative to control; type: functional; method in brief: as §3
[16] = tested on: A549; assay: Induction of necrosis in human A549 cells at 10 uM by annexin V-FITC/ethidium homodimer III staining-based flow cytometry relative to control; type: functional; method in brief: as §3
[17] = tested on: Caco-2; assay: Induction of necrosis in human Caco2 cells at 10 uM by annexin V-FITC/ethidium homodimer III staining-based flow cytometry relative to control; type: functional; method in brief: as §3
[18] = tested on: MCF7; assay: Induction of apoptosis in human MCF7 cells assessed as increase in caspase 3 activation at IC50 using Ac-Asp-Glu-Val-Asp-pNA as substrate after 24 hrs by colorimetric assay relative to control; type: functional
Method in brief: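 MCF-7 cells were grown in RPMI with 10% fetal calf serum, penicillin and streptomycin at 37 °C under 5% CO2, then seeded at 5 × 10^5 cells/well and treated for 24 h. After the medium was removed, cells were lysed with lysis buffer and shaken for 10 min. Lysate was added to caspase-3 reaction buffer containing diluted substrate. The increase in A405 was read over 30 min and expressed relative to untreated controls.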

[19] = tested on: Caco-2; assay: Induction of apoptosis in human Caco2 cells at 10 uM by annexin V-FITC/ethidium homodimer III staining-based flow cytometry relative to control; type: functional; method in brief: as §3

Compound | IC50 [1] [µM] | IC50 [2] [µM] | IC50 [3] [µM] | IC50 [4] [µM] | Activity [5] [%] | Activity [6] [%] | viability at 24 h, 300 µM [7] [%] | viability at 24 h, 200 µM [8] [%] | IC50 [9] [µM] | viability at 24 h, 10 µM [10] [%] | viability at 24 h, 100 µM [11] [%] | Activity [12] [%] | Activity [13] [%] | viability at 10 µM [14] [%] | Activity [15] [%] | Activity [16] [%] | Activity [17] [%] | fold change (FC) [18] | Activity [19] [%]
COc1ccc(C2CC(c3ccc(Cl)cc3)=NN2c2ccc(-c3ccccc3)nn2)c(OC)c1 (stereo not drawn) | > 100 | > 100 | > 100 | > 100 |  |  |  |  |  |  |  |  |  |  |  |  |  |  | 
COc1cc(C2CC(c3ccc(Cl)cc3)=NN2c2ccc(-c3ccccc3)nn2)cc(OC)c1OC (stereo not drawn) | > 100 | > 100 | 83.3 | 100 |  |  |  |  |  |  |  |  |  |  |  |  |  |  | 
Fc1ccc(C2CC(c3ccc(Cl)cc3)=NN2c2ccc(-c3ccccc3)nn2)cc1 (stereo not drawn) | 10 | > 100 | > 100 | 3.75 | 1.98 | 32.1 | 68.8 | 75.8 | > 300 | 85.9 | 82.3 |  |  |  |  |  |  |  | 
c1ccc(C2=NN(c3ccc(-c4ccccc4)nn3)C(c3ccccc3)C2)cc1 (stereo not drawn) | 10 | 40.9 | > 100 | 23.8 |  |  |  |  |  |  |  |  |  |  |  |  |  |  | 
Fc1ccc(C2CC(c3ccccc3)=NN2c2ccc(-c3ccccc3)nn2)cc1 (stereo not drawn) | 8.42 | 10 | 89.2 | 100 |  |  | 78.6 | 86.3 | > 300 | 93.7 | 91.9 | 30.5 | 8.84 | 50 |  |  |  |  | 
Clc1ccc(C2=NN(c3ccc(-c4ccccc4)nn3)C(c3ccccc3)C2)cc1 (stereo not drawn) | 8.75 | 100 | 96.7 | 10 |  |  | 71.6 | 78.1 | > 300 | 84 | 81.6 | 22.7 | 23.45 |  |  |  |  |  | 
Clc1ccc(C2=NN(c3ccc(-c4ccccc4)nn3)C(c3ccc(Cl)cc3)C2)cc1 (stereo not drawn) | 10 | > 100 | > 100 | 8.8 | 0.1 | 39 | 76.4 | 79.8 | > 300 | 85.6 | 81.7 |  |  |  |  |  |  |  | 
Clc1ccc(C2CC(c3ccccc3)=NN2c2ccc(-c3ccccc3)nn2)cc1 (stereo not drawn) | 6.31 | 100 | 100 | 100 |  |  | 74 | 88.3 | > 300 | 96.6 | 91.2 | 44.4 | 4.4 |  |  |  |  |  | 
COc1cc(C2CC(c3ccccc3)=NN2c2ccc(-c3ccccc3)nn2)cc(OC)c1OC (stereo not drawn) | 100 | > 100 | 83.8 | 70 |  |  |  |  |  |  |  |  |  |  |  |  |  |  | 
COc1ccc(C2=NN(c3ccc(-c4ccccc4)nn3)C(c3cc(OC)c(OC)c(OC)c3)C2)cc1 (stereo not drawn) | > 100 | > 100 | > 100 | 100 |  |  |  |  |  |  |  |  |  |  |  |  |  |  | 
COc1ccc(C2=NN(c3ccc(-c4ccccc4)nn3)C(c3ccc(OC)cc3)C2)cc1 (stereo not drawn) | > 100 | > 100 | > 100 | 100 |  |  |  |  |  |  |  |  |  |  |  |  |  |  | 
COc1ccc(C2=NN(c3ccc(-c4ccccc4)nn3)C(c3ccc(OC)cc3OC)C2)cc1 (stereo not drawn) | > 100 | > 100 | 100 | 100 |  |  |  |  |  |  |  |  |  |  |  |  |  |  | 
FC(F)(F)c1ccc(C2CC(c3ccccc3)=NN2c2ccc(-c3ccccc3)nn2)cc1 (stereo not drawn) | 10 | 50 | 9.16 | 100 |  |  | 70.8 | 82.3 | > 300 | 89.8 | 86.2 |  |  |  | 46.6 | 11.11 |  |  | 
FC(F)(F)c1ccc(C2CC(c3ccc(Cl)cc3)=NN2c2ccc(-c3ccccc3)nn2)cc1 (stereo not drawn) | 8.33 | 10 | > 100 | 1.67 | 1.26 | 27.2 | 79.1 | 84.6 | > 300 | 92.7 | 87.7 | 24.8 | 4.97 | 50 |  |  | 1.87 | 5 | 13.4
COc1ccc(C2CC(c3ccccc3)=NN2c2ccc(-c3ccccc3)nn2)c(OC)c1 (stereo not drawn) | 100 | > 100 | 9.56 | > 100 |  |  | 74.2 | 81.1 | > 300 | 85.2 | 82.9 |  |  |  | 27 | 1.04 |  |  | 
COc1ccc(C2CC(c3ccccc3)=NN2c2ccc(-c3ccccc3)nn2)cc1 (stereo not drawn) | > 100 | > 100 | 91.7 | 100 |  |  |  |  |  |  |  |  |  |  |  |  |  |  | 
COc1ccc(C2=NN(c3ccc(-c4ccccc4)nn3)C(c3ccccc3)C2)cc1 (stereo not drawn) | > 100 | > 100 | 75.9 | > 100 |  |  |  |  |  |  |  |  |  |  |  |  |  |  | 
COc1ccc(C2=NN(c3ccc(-c4ccccc4)nn3)C(c3ccc(F)cc3)C2)cc1 (stereo not drawn) | 9.16 | 18.1 | > 100 | 20 |  |  |  |  |  |  |  |  |  |  |  |  |  |  | 
COc1ccc(C2CC(c3ccc(Cl)cc3)=NN2c2ccc(-c3ccccc3)nn2)cc1 (stereo not drawn) | > 100 | > 100 | 100 | 100 |  |  |  |  |  |  |  |  |  |  |  |  |  |  | 
COc1ccc(C2=NN(c3ccc(-c4ccccc4)nn3)C(c3ccc(Cl)cc3)C2)cc1 (stereo not drawn) | > 100 | > 100 | 100 | 58 |  |  |  |  |  |  |  |  |  |  |  |  |  |  | 
COc1ccc(C2=NN(c3ccc(-c4ccccc4)nn3)C(c3ccc(C(F)(F)F)cc3)C2)cc1 (stereo not drawn) | > 100 | 65 | > 100 | 46.8 |  |  |  |  |  |  |  |  |  |  |  |  |  |  | 
COc1cccc2c1C(=O)c1c(O)c3c(c(O)c1C2=O)C[C@@](O)(C(=O)CO)C[C@@H]3O[C@H]1C[C@H](N)[C@H](O)[C@H](C)O1 [DOXORUBICIN] |  | 3 |  |  |  |  |  |  |  |  |  |  |  |  |  |  |  |  | 
